Results taken from PMC9835613 (Chemosphere, 2022).
Several values for one entry are separate records, joined by “and”; a condition that tells them apart may be missing. Equal values may be shown once. Marks after values point to notes of the source that are not given here.

Legend:
[1] = system: zebrafish; experiment: Survival of embryos after TCDD exposure; assay type: in vivo, zebrafish (Danio rerio); settings: TCDD-exposed groups at 72 hpf; control (DMSO) 96.4%, p = 0.49
[2] = TCDD body burden and elimination in embryos, GC-HRMS; assay type: in vivo, zebrafish (Danio rerio); settings: for body burden relative to the 50 ppt dose: 24 hpf; for Concentration of TCDD detected per embryo (body burden): 1 h at 4 hpf, mean; for half-life: zebrafish, whole embryo (pooled embryos), other: waterborne exposure
In short: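 AB zebrafish embryos, screened at 3 hpf, exposed at 4 hpf (20 per 2 mL egg water) for 1 h to 50 ppt, 1 ppb or 10 ppb test compound (DMSO stock diluted 1:1000) or paired DMSO, then raised in fresh egg water at 28.5 °C. Dechorionated at 24 hpf. Pooled embryos (7 at 1 and 10 ppb) snap-frozen at 24, 48 and 72 hpf.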

[3] = ref Burkhard and Kuehl, 1986; cited from earlier work
[4] = system: zebrafish metabolome; experiment: Non-targeted LC-HRMS metabolomics of TCDD-exposed embryos; assay type: in vivo, zebrafish (Danio rerio); settings: TCDD exposed vs DMSO
In short: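 Embryos given a 1-h exposure at 4 hpf to 50 ppt or 10 ppb test compound, or matched DMSO, pooled (40 and 7 embryos respectively) at 24, 48 and 72 hpf. LC-HRMS used HILIC (25 °C) and C18 (60 °C) columns with 2 mM ammonium acetate/acetonitrile gradients, in negative and positive ion modes.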

For `Clc1cc2c(cc1Cl)Oc1cc(Cl)c(Cl)cc1O2` [TCDD, 2,3,7,8-tetrachlorodibenzo-p-dioxin], the average survival rate [1] was 96.3%, the “body burden relative to the 50 ppt dose” value ([2]; 1 ppb exposure vs 50 ppt exposure) was “approximately 3 times” and the “Concentration of TCDD detected per embryo (body burden)” value ([2]; 1 ppb waterborne exposure, 48 HPF) was 12.7 pg/embryo. The “Concentration of TCDD detected per embryo (body burden)” value ([2]; 1 ppb waterborne exposure, 72 HPF) was 4.30* pg/embryo, the “body burden relative to the 50 ppt dose” value ([2]; 10 ppb exposure vs 50 ppt exposure) was “approximately 4.45 times” and the “Concentration of TCDD detected per embryo (body burden)” value ([2]; 10 ppb waterborne exposure, 24 HPF) was 26.6 ± 1.2 pg/embryo and 38.0 ± 4.34 pg/embryo and 38.0* pg/embryo. The “Concentration of TCDD detected per embryo (body burden)” value ([2]; 10 ppb waterborne exposure, 48 HPF) was 14.7 pg/embryo, the “Concentration of TCDD detected per embryo (body burden)” value ([2]; 10 ppb waterborne exposure, 72 HPF) was 9.78* pg/embryo and the “Concentration of TCDD detected per embryo (body burden)” value ([2]; 50 ppt waterborne exposure, 48 HPF) was 5.27 pg/embryo. For the same compound, the “Concentration of TCDD detected per embryo (body burden)” value ([2]; 50 ppt waterborne exposure, 72 HPF) was 0.407 pg/embryo, the half-life ([2]; 1 ppb) was 32.7 h and the half-life ([2]; 10 ppb) was 10.7 h. For the same compound, the Kow [3] was 7.02, the “upregulation of 3a, 7a-Dihydroxy-5b-cholestane” value ([4]; bile acid biosynthesis pathway) was 1.01 fold and the “decrease of the dihydrotestosterone peak” value ([4]; every 24 h) was 6.02 fold. The downregulation of androsterone ([4]; every 24 h) was 0.363 fold, the upregulation of pregnenolone ([4]; every 24 h) was 0.529 fold and the “downregulation of L-Glutamic acid (glutamate)” value ([4]; over time) was 0.30 fold. The downregulation of dopamine ([4]; over time) was 0.66 fold and the “downregulation of gamma-aminobutyric acid (GABA)” value ([4]; over time) was 0.32 fold.
